This passage reports IC50 results from ChEMBL document CHEMBL1144907, “Novel sst(4)-selective somatostatin (SRIF) agonists. 3. Analogues amenable to radiolabeling” (J Med Chem, 2003).

Molecules are shown by their SMILES. Bridge positions count the residues as written; N and C are the ends. Peptide text beside a SMILES is read from it.

Assay [1] concerns the target Somatostatin receptor type 3 (Homo sapiens, UniProt P32745). Description: Binding affinity towards human somatostatin receptor type 3 using [125I][Leu8,D-Trp22,Tyr25]SRIF-28 as radioligand. In outline: (§1)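 Receptor autoradiography on 20-µm cryostat sections of pellets of cells stably expressing the cloned human receptor. Cell hosts: sst1 CHO-K1, sst2 CCL39, sst3 CCL39, sst5 CHO-K1. Sections were incubated with radioligand at 30 000 cpm/100 µL and displaced by unlabeled peptide from 0.1 to 1000 nM. SRIF-28 was run in parallel as control. IC50 was obtained by computer-assisted image quantification against calibrated isotope tissue standards.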

Assay [2] addresses Somatostatin receptor type 2 (Homo sapiens, UniProt P30874). Description: Binding affinity towards human somatostatin receptor type 2 using [125I][Leu8,D-Trp22,Tyr25]SRIF-28 as radioligand. In outline:
as §1

The target of assay [3] is Somatostatin receptor type 4 (Homo sapiens, UniProt P31391). Description: Binding affinity towards human somatostatin receptor type 4 using [125I][Leu8,D-Trp22,Tyr25]SRIF-28 as radioligand.
Sequence of Somatostatin receptor type 4 (P31391 whole entry): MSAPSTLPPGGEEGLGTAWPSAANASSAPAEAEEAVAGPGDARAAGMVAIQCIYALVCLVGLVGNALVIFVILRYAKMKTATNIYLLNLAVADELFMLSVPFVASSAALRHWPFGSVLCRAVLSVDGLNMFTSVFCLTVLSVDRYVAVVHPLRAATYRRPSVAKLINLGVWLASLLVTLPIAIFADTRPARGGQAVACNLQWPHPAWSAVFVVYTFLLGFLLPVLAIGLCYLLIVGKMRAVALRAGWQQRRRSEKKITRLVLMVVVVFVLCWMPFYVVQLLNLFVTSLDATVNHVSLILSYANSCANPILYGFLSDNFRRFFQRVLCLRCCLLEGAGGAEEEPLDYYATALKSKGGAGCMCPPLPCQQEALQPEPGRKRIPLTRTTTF
In assay [4] the target is Somatostatin receptor type 5 (Homo sapiens, UniProt P35346). Description: Binding affinity towards human somatostatin receptor type 5 using [125I][Leu8,D-Trp22,Tyr25]SRIF-28 as radioligand. In outline: as §1
Sequence of Somatostatin receptor type 5 (P35346 whole entry): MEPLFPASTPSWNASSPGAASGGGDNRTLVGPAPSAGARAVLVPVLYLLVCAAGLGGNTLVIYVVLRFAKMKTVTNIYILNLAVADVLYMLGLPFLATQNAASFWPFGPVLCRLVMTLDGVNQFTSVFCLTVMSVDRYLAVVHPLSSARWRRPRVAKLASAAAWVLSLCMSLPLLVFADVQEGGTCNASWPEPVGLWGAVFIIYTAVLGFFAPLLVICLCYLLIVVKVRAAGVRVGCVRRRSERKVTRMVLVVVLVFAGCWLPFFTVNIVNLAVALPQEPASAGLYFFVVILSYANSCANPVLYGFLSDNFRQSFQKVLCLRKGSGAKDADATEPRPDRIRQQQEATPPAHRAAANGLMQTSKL
In assay [5] the target is Somatostatin receptor type 1 (Homo sapiens, UniProt P30872). Briefly: Binding affinity towards human somatostatin receptor type 1 using [125I][Leu8,D-Trp22,Tyr25]SRIF-28 as radioligand. In outline:
as §1

Sequence of Somatostatin receptor type 3 (P32745 whole entry): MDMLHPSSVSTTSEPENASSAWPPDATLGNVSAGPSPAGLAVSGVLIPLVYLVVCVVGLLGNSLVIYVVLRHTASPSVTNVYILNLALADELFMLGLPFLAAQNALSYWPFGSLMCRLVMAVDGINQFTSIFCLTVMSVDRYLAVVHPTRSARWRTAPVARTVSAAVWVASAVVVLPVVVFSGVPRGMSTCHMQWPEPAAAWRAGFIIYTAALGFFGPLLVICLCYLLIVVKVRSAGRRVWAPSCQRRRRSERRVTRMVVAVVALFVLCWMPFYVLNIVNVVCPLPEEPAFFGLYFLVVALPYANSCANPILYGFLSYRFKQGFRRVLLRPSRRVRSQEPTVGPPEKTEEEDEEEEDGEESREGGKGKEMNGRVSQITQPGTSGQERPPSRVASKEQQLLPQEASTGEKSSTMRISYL
Sequence of Somatostatin receptor type 1 (P30872 whole entry): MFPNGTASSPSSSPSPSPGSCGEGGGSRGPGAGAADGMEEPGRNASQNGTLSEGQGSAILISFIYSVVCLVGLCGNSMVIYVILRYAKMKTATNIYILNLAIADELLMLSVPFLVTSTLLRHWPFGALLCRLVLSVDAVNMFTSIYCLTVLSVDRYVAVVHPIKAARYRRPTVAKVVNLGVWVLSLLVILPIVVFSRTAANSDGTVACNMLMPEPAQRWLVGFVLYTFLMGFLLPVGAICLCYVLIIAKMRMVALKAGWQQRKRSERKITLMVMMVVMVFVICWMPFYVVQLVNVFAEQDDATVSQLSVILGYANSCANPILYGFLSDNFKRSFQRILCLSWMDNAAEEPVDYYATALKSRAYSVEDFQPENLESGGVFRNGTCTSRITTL
Sequence of Somatostatin receptor type 2 (P30874 whole entry): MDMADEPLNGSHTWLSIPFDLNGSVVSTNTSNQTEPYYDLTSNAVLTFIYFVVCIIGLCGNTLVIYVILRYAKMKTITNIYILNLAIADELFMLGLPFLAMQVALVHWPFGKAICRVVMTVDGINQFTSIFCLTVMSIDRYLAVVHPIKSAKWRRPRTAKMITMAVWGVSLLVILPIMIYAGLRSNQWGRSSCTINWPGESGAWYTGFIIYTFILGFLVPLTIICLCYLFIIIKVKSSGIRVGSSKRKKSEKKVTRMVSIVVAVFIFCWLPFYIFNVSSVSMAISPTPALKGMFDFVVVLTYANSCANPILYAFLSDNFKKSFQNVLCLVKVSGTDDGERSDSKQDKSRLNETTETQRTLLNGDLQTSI

For `C[C@@H](O)[C@@H]1NC(=O)[C@H](CCCCN)NC(=O)[C@H](Cc2c[nH]c3ccccc23)NC(=O)[C@H](Cc2ccccc2)NC(=O)[C@H](Cc2ccccc2)NC(=O)[C@@H](N)CSSC[C@@H](C(=O)O)NC(=O)[C@H](Cc2ccccc2)NC1=O` (H-CFFWKTFC-OH; disulfide 1-8), the IC50 was 13 nM in assay [1]; 130 nM in assay [2]; 0.7 nM in assay [3]; 14 nM in assay [4]; 5.3 nM in assay [5].
Take `C[C@@H](O)[C@@H]1NC(=O)[C@H](CCCCN)NC(=O)[C@H](Cc2c[nH]c3ccccc23)NC(=O)[C@H](Cc2ccc(N)cc2)NC(=O)[C@H](Cc2ccccc2)NC(=O)[C@@H](NC(=O)[C@H](Cc2ccc(O)c(I)c2)NC(N)=O)CSSC[C@@H](C(=O)O)NC(=O)[C@H](Cc2ccccc2)NC1=O`: the IC50 in assay [1] is 325 nM; in assay [2] it was more than 1000 nM; in assay [3] it was 8.8 nM; in assay [4], 990 nM; in assay [5], more than 1000 nM.

The IC50 is the point on the concentration scale where inhibition reaches its midpoint. Read a high IC50 as a need for much substance.
